The list is not random: actives were taken first. Their share in the collection is about 4.7%.
MrgX1 antag: human MrgX1 receptor antagonism, primary screen | Q96LB2 | AID 588676 | 1.3% of 310,000 active | MRGX1-HEK293 calcium flux, Fluo-4, BAM8-22 antagonism; active compounds read low | B-score at 10 µM;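 active means calcium-response B-score plate-corrected more than 3 library SD below zero, starting fluorescence within 5 deviations, no agonist response on first addition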;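 further: peak minus trough fluorescence over baseline after final BAM8-22 challenge near maximal dose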
Target sequence (Q96LB2 whole entry, looked up): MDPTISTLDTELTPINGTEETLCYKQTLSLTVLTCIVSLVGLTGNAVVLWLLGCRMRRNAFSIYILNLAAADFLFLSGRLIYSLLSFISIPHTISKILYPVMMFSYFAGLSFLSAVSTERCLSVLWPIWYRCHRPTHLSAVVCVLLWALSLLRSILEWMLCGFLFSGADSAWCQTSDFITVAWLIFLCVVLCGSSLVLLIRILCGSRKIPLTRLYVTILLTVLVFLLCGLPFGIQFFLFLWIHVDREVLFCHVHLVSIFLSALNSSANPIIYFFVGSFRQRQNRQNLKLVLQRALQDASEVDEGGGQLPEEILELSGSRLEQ
RGS4 act: potentiators or activators of RGS4. HEK293 M3R/inducible RGS4, carbachol calcium flux Fluo4; active compounds read low. B-score at 10 µM. 0.92% of 310,000 active;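 active means B-score of the integrated calcium signal more than 4 SD below the library mean, with starting fluorescence not abnormally high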;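 further: negative B-score means reduced calcium response which marks RGS4 activation or potentiation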
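Reagent: ECmax carbachol challenge; Test system: M3R-expressing HEK293 line, RGS4 induced by doxycycline; Schedule: overnight RGS4 induction, 30 min dye load 37 °C, 20 min compound RT; Detection: calcium dye Fluo4 fluorescence; Read-out: Agonist-evoked peak-minus-minimum fluorescence over baseline, integrated ratio, B score.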
RGS4 block: human RGS4 inhibition. 0.45% of 310,000 active. HEK293 M3R/RGS4 inducible, Fluo-4 calcium flux; active compounds read high; triggered by carbachol at its EC20. B-score at 10 µM. P49798. AID 463165;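 active means B-score, a plate-corrected calcium signal, over three deviations above library mean, with baseline fluorescence within five deviations of library mean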;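 further: RGS4 expression induced by doxycycline in cells with stable M3 receptor; B-score is computed from the integrated fluorescence ratio over baseline after carbachol; higher B-score means a larger calcium signal and so more RGS4 inhibition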
Target sequence (P49798 whole entry, looked up): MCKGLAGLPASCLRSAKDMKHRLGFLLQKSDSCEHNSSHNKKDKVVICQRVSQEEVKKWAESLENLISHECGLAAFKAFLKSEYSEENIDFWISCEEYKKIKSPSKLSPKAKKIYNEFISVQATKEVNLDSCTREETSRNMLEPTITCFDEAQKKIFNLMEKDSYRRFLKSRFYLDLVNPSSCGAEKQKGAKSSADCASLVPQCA
MrgX1 allo act: human MrgX1 positive allosteric modulation, primary screen; MrgX1-HEK293, Fluo-4 calcium flux, FDSS; active compounds read high; Q96LB2; 0.63% of 310,000 active; B-score at 10 µM; AID 588675;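 active means plate-corrected calcium response at least 3 library SD above typical, normal starting fluorescence, not activating the receptor alone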;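 further: compound read alongside a low EC10 to EC30 dose of BAM8-22 agonist; peak minus trough fluorescence over baseline measured at the second addition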
MrgX1 agonist: human MrgX1 receptor agonism, primary screen; Q96LB2; 0.44% of 310,000 active; MrgX1-HEK293 cells, Fluo-4 calcium fluorescence, agonist mode; active compounds read high; AID 588627; B-score at 10 µM;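 active means calcium response B-score plate-corrected fluorescence ratio at least 3 library SD, with starting fluorescence B-score inside 5 SD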
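System – MrgX1-expressing HEK293 cells · Incubation – cells plated overnight, dye loaded 0.5 h 37 °C, 0.5 h room temperature · Technique – kinetic Fluo-4 NW fluorescence of intracellular calcium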
Cl transport mod: modulates chloride dependent transport by human KCC2; KCC2 cells, thallium flux FluoZin-2 fluorescence; B-score of Tl+ flux slope (higher = more flux/activation; lower = inhibition) at 10 µM; 2.2% of 190,000 active; AID 1456;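 active means thallium flux slope and its plate-corrected score both differing from the plate sample mean at a set confidence after two filtering rounds, in either direction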;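 further: slope of fluorescence scaled to starting intensity during 10 to 20 s after thallium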
Numbers without * were called inactive.

Screening CCNC(=O)Nc1nc2ccccc2s1 returned MrgX1 antag inactive, RGS4 act inactive, RGS4 block inactive, MrgX1 allo act inactive, MrgX1 agonist inactive and Cl transport mod -0.14.
COC(=O)[C@@]1(Cc2ccc(F)cc2)[C@H]2c3cc(C(=O)N(C)C)n(CCc4ccc(OC)c(Br)c4)c3C[C@H]2CN1C(=O)c1ccccc1 was read as MrgX1 antag inactive, RGS4 act -7.2*, RGS4 block inactive, MrgX1 allo act inactive, MrgX1 agonist inactive and Cl transport mod -0.45.
Screening CC(C)CCn1c(SCC(=O)NC2CC2)nc2cc(Cl)ccc2c1=O returned MrgX1 antag inactive, RGS4 act inactive, RGS4 block inactive, MrgX1 allo act inactive and MrgX1 agonist inactive.
O=S(=O)(/C(=C/c1ccc(C(F)(F)F)cc1)c1nc2ccccc2[nH]1)c1ccccc1 was read as MrgX1 antag inactive, RGS4 act inactive, RGS4 block 22*, MrgX1 allo act inactive, MrgX1 agonist inactive and Cl transport mod -0.057.
Screening CC(C)c1ccccc1NC(=O)c1ccc2ncsc2c1 returned MrgX1 antag inactive, RGS4 act inactive, RGS4 block inactive, MrgX1 allo act inactive and MrgX1 agonist inactive.
For O=[N+]([O-])c1cc(-c2nnc(Nc3ccc(O)cc3)c3ccccc23)ccc1N1CCOCC1 the results were MrgX1 antag -4.7*, RGS4 act inactive, RGS4 block inactive, MrgX1 allo act inactive, MrgX1 agonist inactive and Cl transport mod -0.69.
For Nn1c(SC/C=C/c2ccccc2)nnc1-c1ccco1 the results were MrgX1 antag inactive, RGS4 act inactive, RGS4 block inactive, MrgX1 allo act inactive, MrgX1 agonist inactive and Cl transport mod -0.0018.
For CC1CC(C)CN(C(=O)C2CCN(S(=O)(=O)c3ccc4c(c3)CC(C)N4C(=O)C3CC3)CC2)C1 (centres undefined) the results were MrgX1 antag inactive, RGS4 act inactive, RGS4 block inactive, MrgX1 allo act inactive and MrgX1 agonist inactive.
C=CCOc1ccc(CNCCc2ccc(S(N)(=O)=O)cc2)cc1 was read as MrgX1 antag inactive, RGS4 act -7.4*, RGS4 block inactive, MrgX1 allo act inactive, MrgX1 agonist inactive and Cl transport mod 1.4.
For CCCc1cc(-c2n[nH]c(=S)n2C(C)c2ccccc2)cs1 (centres undefined) the results were MrgX1 antag inactive, RGS4 act inactive, RGS4 block inactive, MrgX1 allo act inactive, MrgX1 agonist inactive and Cl transport mod 7.6*.
For Cc1nc(S/C(=C/c2ccc(-c3cc(Cl)ccc3C)o2)C(=O)O)n[nH]1 the results were MrgX1 antag -5*, RGS4 act inactive, RGS4 block inactive, MrgX1 allo act inactive and MrgX1 agonist inactive.
O=C(CN1CCCCC1)N1CCN(C(=O)CN2CCCCC2)CC1 was read as RGS4 act inactive and RGS4 block inactive.
Nc1c(C(=O)N/N=C/c2cccnc2)oc2nc(-c3ccccc3)cc(-c3ccco3)c12 was read as MrgX1 antag -6.2*, RGS4 act -8.9*, RGS4 block inactive, MrgX1 allo act inactive, MrgX1 agonist inactive and Cl transport mod -0.67.
Screening COC(=O)/C(C#N)=C/c1c(Oc2cccc(C)c2C)nc2ccccn2c1=O returned MrgX1 antag inactive, RGS4 act inactive, RGS4 block inactive, MrgX1 allo act inactive, MrgX1 agonist inactive and Cl transport mod -1.1.
`CCCCC(Sc1nc(C)c(Cc2ccccc2)c(=O)[nH]1)C(=O)O` (centres undefined) gave MrgX1 antag inactive, RGS4 act inactive, RGS4 block inactive, MrgX1 allo act inactive and MrgX1 agonist inactive.
`O=S(=O)(Nc1ccc2c(c1)OCCO2)c1cccs1` gave MrgX1 antag -4.6*, RGS4 act inactive, RGS4 block inactive, MrgX1 allo act inactive, MrgX1 agonist inactive and Cl transport mod -0.074.
CC(C)Cc1ccc(C(C)C(N)=Nc2ccc(O)cc2)cc1 (centres undefined) was read as MrgX1 antag inactive, RGS4 act inactive, RGS4 block inactive, MrgX1 allo act 10* and MrgX1 agonist inactive.
`O=C(Oc1ccccc1C(=O)Oc1ccccc1)c1ccco1` gave MrgX1 antag inactive, RGS4 act inactive, RGS4 block inactive, MrgX1 allo act inactive, MrgX1 agonist inactive and Cl transport mod 0.53.
COc1ccc(-c2csc(N=C(N)N)n2)cc1 was read as MrgX1 antag inactive, RGS4 act inactive, RGS4 block inactive, MrgX1 allo act inactive, MrgX1 agonist inactive and Cl transport mod 0.35.
`COc1ccc(C(=O)CSc2nnc(CCc3ccccc3)n2-c2ccccc2)cc1` gave MrgX1 antag -6.4*, RGS4 act inactive, RGS4 block inactive, MrgX1 allo act inactive, MrgX1 agonist inactive and Cl transport mod -1.4.
CC1(c2nnc(-c3ccc(Cl)cc3)o2)CC(c2cccc(Cl)c2)=NO1 (centres undefined) was read as MrgX1 antag -5.9*, RGS4 act inactive, RGS4 block inactive, MrgX1 allo act inactive, MrgX1 agonist inactive and Cl transport mod 0.29.
Screening CCn1cc(S(=O)(=O)NCCc2ccc(F)cc2)cn1 returned MrgX1 antag inactive, RGS4 act inactive, RGS4 block inactive, MrgX1 allo act inactive and MrgX1 agonist inactive.
O=C1NC(=S)S/C1=C\c1ccc(SCc2ccco2)o1 was read as MrgX1 antag inactive, MrgX1 allo act inactive, MrgX1 agonist inactive and Cl transport mod 119*.
`O=C1NN(c2ccccc2)C(=O)/C1=C/c1cccs1` gave MrgX1 antag inactive, RGS4 act inactive, RGS4 block inactive, MrgX1 allo act inactive, MrgX1 agonist 43* and Cl transport mod -0.42.
Screening O=[N+]([O-])c1ccc(NC(=S)NCc2ccncc2)cc1 returned MrgX1 antag -4.7*, RGS4 act inactive, RGS4 block inactive, MrgX1 allo act inactive, MrgX1 agonist inactive and Cl transport mod 0.057.
Nc1c2c(nc3ccccc13)N(C1CCCCC1)CC2 was read as MrgX1 antag inactive, RGS4 act inactive, RGS4 block inactive, MrgX1 allo act inactive and MrgX1 agonist inactive.
`C=CCOc1ccc(/C=C/C(=O)OCC(=O)NCc2cccs2)cc1` gave MrgX1 antag inactive, RGS4 act inactive, RGS4 block inactive, MrgX1 allo act inactive and MrgX1 agonist inactive.
Screening COc1cc(C(=O)NCCSc2ccc(F)cc2)cc(OC)c1OC returned MrgX1 antag inactive, RGS4 act inactive, RGS4 block inactive, MrgX1 allo act inactive and MrgX1 agonist inactive.

Compound activity deposited in PubChem by several laboratories.
